Results from ChEMBL document CHEMBL4513216, “Probing the Open Global Health Chemical Diversity Library for Multistage-Active Starting Points for Next-Generation Antimalarials” (ACS Infect Dis, 2020).

Assay: Toxicity liver stage against HepG2, at 10uM
Format: cell-based
Set-up: test concentration 10 uM, cell line HepG2-A16-CD81EGFP
Settings: human, HepG2-A16-CD81EGFP cells; read-out: INHIBITION
How it was run: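 Uninfected HepG2-A16-CD81EGFP cells, 3 × 10^3 per well, 1536-well, plated on prespotted compound at 10 μM final, parasite-free screening media added to match infected plates; puromycin 10 μM positive, DMSO 0.5% negative; run in parallel with 48 h PbLuc assay at 37 °C, 5% CO2; viability by CellTiter-Glo luminescence, normalized to controls.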

Compound | cytotoxicity at 10 µM [%]
CC1Cn2c(nc3c2c(=O)[nH]c(=O)n3C)O1 (configuration not stated) | 1.26
COC(=O)CNC(=O)N1CCN(c2nc3ccccc3n2C)CC1 | -9.46
CC(C)(C)OCC1CN(Cc2cccs2)S(=O)(=O)c2cnccc2O1 (configuration not stated) | 2.89
CN1C[C@H](O)[C@]2(CCN(C(=O)NCc3ccccc3)C2)S1(=O)=O | 4.53
CCCC(O)CN1CCC(=O)N(CC2CC2)Cc2cc3c(cc21)OCO3 (configuration not stated) | -1.89
O=C(O)Cn1ccc(=O)c2ccc(Cl)cc21 | -7.76
COCC(=O)N(Cc1ccc2cc[nH]c2c1)C1CC1 | -5.54
CC(C)n1cc(C(=O)NC2CCS(=O)(=O)C2)c2ccccc2c1=O (configuration not stated) | 1.85
CC(C)c1sc(Cl)nc1C(=O)N1CCN(Cc2ccccc2)CC1 | -2.7
CCCc1noc(C2CC(=O)N(Cc3ccccc3)C2)n1 (configuration not stated) | -2.62
O=C(Cc1cccs1)N1CCC2(CCCN(CC3CCOCC3)C2)C1 (configuration not stated) | -144
CCCS(=O)(=O)N1CCC2(CC1)CN(C(=O)N(C)C)c1ccccc12 | -108
Cc1nc([C@H]2C[C@@H]3CCN(Cc4cnn(C)c4)C[C@H]3O2)sc1C | -1.96
COc1ncnc2c1CCN(Cc1cccc(C)n1)CC2 | -146
CC(C)c1cc2c(O)nc(CSCC(=O)NCc3ccccn3)nc2s1 | -5.29
COc1cc(Cl)c(C)cc1-n1nnc(C(=O)O)c1C | -8.29
COc1cc2ncn(CC(=O)NCCCN(C)C)c(=O)c2cc1OC | 10
O=C1CC(c2ccccc2)c2c(n3ccsc3nc2=O)N1 (configuration not stated) | -4.74
O=C(C1CCOC1)N1CC[C@@H](O)[C@@H]1Cc1ccccc1 (some centres not stated) | 9.34
O=C(c1ccc(Cl)cc1)N1CCCn2nnc(Cn3cccn3)c2C1 | -10.3
Clc1cccc(-n2cnnn2)c1N1CCCC1 | 9.35
COC(=O)C1=NOC(Cc2cc(OC)c3c(c2)OCO3)C1 (configuration not stated) | 5.82
Cc1nn(C)c2c(N3CCN(C(=O)c4ccccc4)CC3)ncnc12 | 10.9

Compound | cytotoxicity at 10 µM [%]
COc1ccccc1OCCN(C)Cc1c(C2CC2)[nH]c2ncccc12 | 5.62
CC1(c2[nH]ncc2C(N)=O)CCN(S(=O)(=O)c2ccccc2)CC1 | -1.29
CN1CCN(c2nc(O)cc(Cc3ccccc3F)n2)CC1 | -5.08
CCN1CCN(c2nc(O)cc(Cc3ccccc3F)n2)CC1 | -1.83
Cc1nc2cc(C(=O)N3CCn4c(nnc4C4CC4)C3)ccc2s1 | -1.41
C[C@]12CCCCN(C(=O)c3ccccn3)[C@H]1CCCC(=O)N2 | -20.1
Cc1n[nH]c(C)c1-c1cnc(C2CCN(S(C)(=O)=O)CC2)cn1 | -1.57
CNc1cc(C)nc(C2CN(Cc3cncs3)CCO2)c1 (configuration not stated) | -12.3
Cc1cc(-c2cnc(NC3CCCC3)nc2-c2ccc(C)o2)on1 | -22.4
CC(=O)N1CCCC1c1cncc(Oc2ccc(F)cc2)n1 (configuration not stated) | -15.8
Cc1ccc(C(=O)N2CCOC(c3nc(-c4ncccn4)no3)C2)cc1 (configuration not stated) | -19.9
CC(C)(C)C(=O)N1CCC(c2nc(O)cc(-c3ccncc3)n2)CC1 | -22
COc1ccc2nc(C3CC3)cc(C(=O)NCc3ncnn3C)c2c1 | -8.06
O=C(NCCc1nncn1C1CC1)C1(Cc2ccccc2)CCC1 | 7.87
CN(Cc1nnc2ccccn12)C(=O)CC1CCCCC1 | 13.7
Cn1c(NCc2ccc(C(N)=O)cc2)nc2cc(Cl)ccc21 | 1.42
Cc1cc(C)n2c(CNCc3ccc(OC(F)F)cc3)cnc2n1 | -145
CCOCC(=O)Nc1cc(-c2cccc(F)c2F)n[nH]1 | 0.107
COc1ccccc1CCNC(=O)CNCC1CN(C)CCO1 (configuration not stated) | 1.49
Cc1noc(C)c1C(=O)N(C)C(C)c1ccc(S(C)(=O)=O)cc1 (configuration not stated) | 4.96
CCN(CC)C(=O)N1CCOCC1c1c(C)nn(C)c1C (configuration not stated) | 11.3
CC(C)(CNC(=O)Nc1cccc(-c2cccs2)c1)C(N)=O | -9.99
COCCN1CCC(NC(=O)NCC2(c3cccc(F)c3)CC2)C1 (configuration not stated) | 5.59

Compound | cytotoxicity at 10 µM [%]
CCOCC(=O)Nc1ccc(-n2ccc(C(N)=O)n2)cc1 | -5.27
CN(c1ccc2ccccc2c1)S(=O)(=O)c1cc(C(=O)O)cs1 | 1.2
Cc1ccc(-c2cc(CN3CCc4cnc(C)nc4C3)on2)cc1 | 4.88
N#Cc1ccc(C(=O)NCC2(N3CCOCC3)CCCC2)nc1 | 8.96
Cc1noc(OCCOc2cccc(C#N)c2)n1 | 0.63
CC(CCS(C)(=O)=O)NC(=O)NCc1ccc2c(c1)CCC2 (configuration not stated) | -143
COCCN(CCOC)C(=O)c1cccc(Cn2nc(C)cc2C)c1 | -8.22
COCc1nn(Cc2ccc(Cl)s2)c(=O)o1 | 1.97
COC(=O)N1CCC(NC(=O)CC(C)CCc2ccccc2)CC1 (configuration not stated) | 4.6
CCC(CC)c1cc(CNC(=O)N2CCOCC2CC)on1 (configuration not stated) | -5.59
O=C1CN(Cc2nnc(-c3ccc(Br)cc3)o2)CCN1 | 2.55
NC(=O)CCOc1nc(-c2ccccc2Cl)no1 | -1.64
CCOCCCC(=O)NCc1cn2cc(Br)ccc2n1 | 2.73
CCc1cc(NCc2ccccc2CN2CCCC2)n2ncnc2n1 | 5.42
CCCN1CCN(C(=O)c2scnc2C)CC1 | -0.73
O=C(NCCCOCC1CC1)Nc1cccnc1N1CCOCC1 | 5.55
CC(Oc1ccccc1C(F)(F)F)C(=O)NCC(N)=O (configuration not stated) | -8.38
Cc1nc2ccccc2n1Cc1cc(C(=O)NC2CCOC2)no1 (configuration not stated) | 4.45
Cc1ccc(CNC(=O)CC2C(=O)NCCN2Cc2ccccc2C)s1 (configuration not stated) | -7.98
COc1ccc2c(c1)OCC(Cc1ccnc(N)n1)C2 (configuration not stated) | -0.651
CN(C)Cc1ccccc1CN(C)C(=O)c1ccoc1 | -11.8
O=C(NC1CC(=O)N(C2Cc3ccccc3C2)C1)c1ccoc1 (configuration not stated) | -2.4
Cc1ccc2[nH]c(-c3cn(C4CCNCC4)nn3)nc2c1C | -4.92

Compound | cytotoxicity at 10 µM [%]
COC(=O)[C@@H](Nc1nc(C2CCCC2)nc2c1cnn2C)[C@@H](C)O | -50
COCCN(Cc1ccccc1Cl)C(=O)c1c(C)cc(C)[nH]c1=O | -5.6
Cc1ccc(Oc2ncccc2CNC2CCCCC2)cn1 | -8.59
CCSCCC(=O)N1CCc2[nH]nc(COc3ccccc3)c2C1 | -2.19
O=C(Cc1cc(F)cc(Cl)c1)N[C@@H]1CCNC[C@H]1O | -3.66
CCCn1cc(C(=O)NC(CC(=O)O)c2ccco2)c(C)n1 (configuration not stated) | -61.4
O=C(C1CCC1)N1CCc2[nH]cnc2C12CCN(C1CCOCC1)CC2 | -2.4
Cc1nccn1C1(C(=O)O)CCN(Cc2ccc3nsnc3c2)CC1 | -4.97
O=C(NCC(F)(F)F)C1CCC(=O)N(C2CCCC2)C1 (configuration not stated) | -8.77
CN(C)c1nc(NCc2ccccc2Cn2cccn2)ncc1F | 54.4
CN(C)CCNC(=O)c1cnc2c(c1)nc(-c1ccccc1Cl)n2C | 10.6
Cc1ccc([C@@H]2CN(S(=O)(=O)c3cccs3)C[C@H]2N(C)C)cc1 | -3.12
CC(C)c1cc(C(F)(F)F)n2nc(CCC(=O)O)nc2n1 | 5.97
COc1cccc(OC)c1C(=O)N1CCN(c2ccccc2F)CC1 | -5.22
Cc1cncc(C2CCCN(C(=O)c3c[nH]c(=O)[nH]c3=O)C2)n1 (configuration not stated) | 1.92
CCc1nc2n(n1)CC(NCc1cnn(-c3ccccc3)n1)CC2 (configuration not stated) | -3.01
CCc1nc(C2CCCN2C(=O)c2csc(COC)n2)no1 (configuration not stated) | 1.04
CC(Cn1cccn1)NCC(=O)NCCc1cccs1 (configuration not stated) | -12.7
Cc1nc(C2CCCN(C(=O)COCCc3ccccc3)C2)no1 (configuration not stated) | -11.1
Cc1cnn(CC2CN(CC(=O)NCc3ccco3)CCO2)c1 (configuration not stated) | -1.43
O=C(CN1CCOC(Cn2cccn2)C1)NCc1ccccn1 (configuration not stated) | -6.73
CC(=O)N1CCN(C(=O)NCCc2ccc(Cl)s2)CC1 | -11.6
CCOc1cccc(C(=O)N2CCC(c3n[nH]c(C4CC4)n3)CC2)c1 | -16.8

Compound | cytotoxicity at 10 µM [%]
CCC(=O)N(C)C1CCN(Cc2ncc(C)c(OC)c2C)CC1 | -9.86
CCc1ncncc1C(=O)N1CCN(Cc2c(C)noc2C)CC1 | -13.8
Cc1nc(C)n(CC2CCCN2CC(=O)Nc2cc(C(C)C)no2)n1 (configuration not stated) | -0.292
CN(CCc1ccc(F)cc1)Cc1nc2c(cnn2C)c(=O)[nH]1 | -1.69
CCc1nc(C2CCCN2C(=O)c2ccoc2C)no1 (configuration not stated) | -11.6
O=C(CN1CCC(c2ccnn2CCO)CC1)NCc1cccs1 | -10.4
CCCc1cc(C(=O)N2CCCC(n3ccnc3C)C2)[nH]n1 (configuration not stated) | -15.6
Cc1ccn(-c2ccc(C(=O)N3CCCC(C(N)=O)C3)cc2)n1 (configuration not stated) | -5.38
Cc1cc(C)n(C2CN(CC(=O)NCC(C)(C)N3CCOCC3)C2)n1 | -3.42
Cn1cc(N2CCCC(NCc3cccc4c3OCCCO4)C2)cn1 (configuration not stated) | -8.58
CCc1nc(C2CCCN2C(=O)CCCn2cccn2)no1 (configuration not stated) | -13.1
CCN1CC(C(=O)NCc2ccccc2-n2cccn2)CC1=O (configuration not stated) | 3.2
Cc1n[nH]c(C2CN(C(=O)c3cc(C4CC4)[nH]n3)CCO2)n1 (configuration not stated) | 0.192
CCC(=O)NCCCn1c(-c2cccnc2C)cc2cccnc21 | 3.84
Cc1cc(Oc2ccccc2F)nc(C2CCCCN2)n1 (configuration not stated) | 8.44
Cn1cc(C(=O)N2CC[C@@H]3[C@@H]2CCN3Cc2cccnc2)cn1 | 3.06
Cc1ccc2c(n1)N(CCN(C)C)CCN(C(=O)c1ccc[nH]1)C2 | 6.59
CCN(C)c1ncnc2c1CCN(Cc1csc(C)n1)CC2 | -1.13
Cn1cnc2c1C(COCC1CC1)CN(C(=O)Cc1ccsc1)C2 (configuration not stated) | -2.67
CCC12CN3CC(CC)(CN(C1)C3c1[nH]c(=O)[nH]c(=O)c1C)C2=O (configuration not stated) | 12.5
